# PGC1a acetyl up: raises PGC1a acetylation signal in U2OS cells; U2OS PGC1a acetylation AlphaScreen, overnight; activation, % at 15.6 µM; 350,000 compounds, 0.21% hits; AID 651723;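 active = every replicate reaching activation of at least 50%, whatever the mean replicate activation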;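 note: hits raise the AlphaScreen acetylation signal above neutral controls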
#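 detection = AlphaScreen lysate read | assay system = U2OS cells expressing flag-PGC1a plus GCN5 | input = 7000 cells/well | dosing = one concentration | times = compound overnight at 37 °C, each detection step 1 h RT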
# * hit, by the source's call. Many of the other results were omitted from the sample, so hits are more common in it than they were.
SMILES,PGC1a acetyl up
COc1ccc(C#Cc2ccc([C@@H]3[C@H](CO)N4CCCCN(C(=O)Nc5ccccc5)C[C@@H]34)cc2)cc1,78*
COc1cccc(/C=N/NC(=O)c2ccc(-n3cnnn3)cc2)c1,84*
CC(C)CCCCCCCCCCCCC(=O)NCC(=O)NC1C(O)C(O)C(Nc2ncnc3nc[nH]c23)OC1C(O)CO (stereo unspecified),-96
CC1CN(C2CCN(C(=O)c3cccc(Cl)c3)CC2)CC(C)O1 (stereo unspecified),-48
COc1ccccc1NC(=O)CCC(=O)Nc1ccccc1OC,54*
CCN1C(C#N)=C(C#N)N=C(C)CC1(C)C,-109
O=C(O)/C=C/c1cnc[nH]1,-106
OCC1OC(Oc2c(Br)cc(Br)cc2Br)C(O)C(O)C1O (stereo unspecified),-63
COc1ccc(S(=O)(=O)N(C)C[C@H]2Oc3ccc(NC(=O)CCN4CCOCC4)cc3C(=O)N([C@@H](C)CO)C[C@@H]2C)cc1,-49
CN(C)S(=O)(=O)N1CCC(Cc2ccccc2)CC1,62*
COc1cccc(N(CC(=O)NCc2cccnc2)S(C)(=O)=O)c1,89*
COc1ccc2c([N+](=O)[O-])c(N3CCCC3)[nH]c2c1,-48
COc1cccc(-c2ccc(C3[C@@H]4CN(C(=O)C5CC5)C[C@H]3N4)cc2)c1 (stereo partly specified),57*
O=C(Nc1ccc(F)cc1)C1CCCN1S(=O)(=O)c1cccc2nsnc12 (stereo unspecified),-41
CO[C@H]1CN(C)C(=O)c2cc(NC(=O)Nc3ccc(Cl)cc3)ccc2OC[C@H](C)NC[C@@H]1C,-43
O=C(C[C@@H]1C[C@@H]2c3cc(NC(=O)Nc4ccccc4F)ccc3O[C@@H]2[C@H](CO)O1)NCc1ccc(Oc2ccccc2)cc1,-41
CC1C(=O)C(C)(C)C(=O)OC1c1ccccc1 (stereo unspecified),-49
O=C(Nc1ccccc1)Nc1cc(Cl)cc(Cl)c1,-39
CCOc1cc(C)c(S(=O)(=O)N2CCCC2)cc1C,61*
CC(C)NC(=O)Nc1ccc2c(c1)C(=O)N([C@H](C)CO)C[C@@H](C)[C@H](CN(C)S(=O)(=O)c1ccccc1)OCCCC[C@@H](C)O2,-44
C[C@@H]1CN([C@@H](C)CO)S(=O)(=O)c2ccc(-c3ccccc3)cc2O[C@@H]1CN(C)C(=O)c1ccccc1F,-42
C=CS(=O)(=O)N(Cc1ccc(Cl)c(Cl)c1)C[C@@H](O)CO,65*
C[C@H]1CCCCO[C@H](CN(C)C(=O)Nc2cccc3ccccc23)[C@@H](C)CN([C@@H](C)CO)C(=O)c2cc(N(C)C)ccc2O1,65*
O=C(OCc1nc2ccsc2c(=O)[nH]1)c1cccc(S(=O)(=O)N2CCOCC2)c1,-42
CC(C(=O)N1CCc2ccccc2C1)N(c1ccccc1)S(C)(=O)=O (stereo unspecified),-51
SMILES,PGC1a acetyl up
O=C(/C=C/c1ccccc1)CC(O)(c1ccccc1)C(F)(F)C(F)F (stereo unspecified),-42
Cc1ccc(NC(=O)CCC(=O)N/N=C/c2ccc([N+](=O)[O-])o2)cc1C,126*
COc1ccc(NC(=O)N[C@@H]2C=C[C@@H](CC(=O)NCc3ccccn3)O[C@@H]2CO)cc1,-48
Cc1cccc(OC2(c3ccccc3)OC(=O)c3ccccc32)c1C (stereo unspecified),91*
Cc1ccc2oc(Nc3nc(C)c(C)c(C)n3)nc2c1,-41
Cc1cc(NC(=O)CCS(=O)(=O)c2nc(-c3ccccc3)cc(C(F)(F)F)n2)no1,-90
CCC(=O)N1CCN(c2ccc(Cl)cc2NC(=O)c2ccc([N+](=O)[O-])o2)CC1,62*
Cc1ccc(N)cc1S(=O)(=O)N(C)C,-46
C[C@H]1CN([C@@H](C)CO)C(=O)c2cccc(NC(=O)c3nc4ccccc4s3)c2O[C@H]1CN(C)Cc1ccc(C(=O)Nc2ccccc2N)cc1,104*
O=S(=O)(Nc1nc2c(s1)CCCC2)c1ccc(F)cc1,-49
Cc1nnc(Nc2ccc3c(c2)OCO3)c2ccccc12,84*
CN(C)c1ccc(C=C2SC(=S)NC2=O)cc1,-51
COc1cc(NC(=O)CCN2CCN(C)CC2)cc(OC)c1,-50
NS(=O)(=O)c1ccc(CCNC2CC(=O)N(Cc3ccccc3)C2=O)cc1 (stereo unspecified),-46
COc1ccc(N(C(=O)CCl)C(C(=O)NCCc2ccccc2)c2cccs2)cc1 (stereo unspecified),-61
N#CC(C#N)=c1ccc2c(c1)NC1(CCCCC1)N=2,162*
CO[C@@H]1CN(C)C(=O)c2ccc(NS(C)(=O)=O)cc2OC[C@@H](C)N(Cc2nccs2)C[C@@H]1C,-45
COC(=O)Nc1ccc(S(=O)(=O)N(CCO)CC(F)(F)C(F)F)cc1,62*
COc1ccc(NC(=O)c2ccc3c(c2)OCO3)cc1Cl,-42
Cc1ccc(C)c(N2CCN(C(=O)CCCOc3cc(=O)n(C)c4ccccc34)CC2)c1,128*
Cc1nnc(SCC(=O)N2CCC(c3noc4ccc(F)cc34)CC2)s1,-57
CCOC(=O)Cn1cnc2scc(-c3ccccc3)c2c1=O,-43
O=C(CC1SC(=Nc2ccc3c(c2)OCCO3)NC1=O)Nc1ccc(F)cc1F (stereo unspecified),189*
C#CCN(C[C@@H]1[C@@H](OC(=O)NCCCCCC)[C@@H](OC(=O)NCCCCCC)Cn2c(=O)ccc(=O)n21)S(=O)(=O)c1ccc(C)cc1,-92
CCCC1S/C(=N/N=C/c2ccc(C)cc2)N(Cc2ccc(OC)cc2)C1=O (stereo unspecified),-40
SMILES,PGC1a acetyl up
Cc1ccccc1-c1nc(C(=O)NCC2CCCO2)cc2c1[nH]c1ccccc12 (stereo unspecified),61*
COC(=O)c1ccc2c(c1)C(C)(C)C(/C=C/c1ccc(O)cc1)=[N+]2C,59*
C[C@H](CO)N1C[C@H](C)[C@@H](CN(C)Cc2cncnc2)Oc2cc(C#CC3CC3)ccc2S1(=O)=O,-50
Cc1cc(Cl)ccc1OCC(=O)Nc1cccc(S(=O)(=O)NC2=NCCCCC2)c1,-41
Cc1ccc(/C(N)=N/OC(=O)c2ccco2)cc1,62*
CCCN(C)C[C@H]1Oc2cc(C#Cc3ccc(OC)cc3)ccc2S(=O)(=O)N([C@@H](C)CO)C[C@H]1C,-49
C[C@H]1CN([C@@H](C)CO)C(=O)c2cccc(NC(=O)c3ccncc3)c2O[C@H]1CN(C)C(=O)Nc1ccc2c(c1)OCO2,-42
O=C(Cc1ccccn1)NCC[C@@H]1CC[C@@H](NC(=O)Nc2ccc(C(F)(F)F)cc2)[C@@H](CO)O1,-45
O=S(=O)(C/C(=C/CO)S(=O)(=O)c1ccccc1)c1ccccc1,112*
O=C(CSc1nnc(-c2ccco2)n1-c1ccccc1)Nc1c(Cl)cc(Cl)cc1C(=O)O,-52
C[C@H](CO)N1C[C@H](C)[C@H](CN(C)S(=O)(=O)c2ccccc2C#N)OCc2cnnn2CCCC1=O,-41
CNC[C@@H]1OCCCC[C@H](C)Oc2ccc(NS(=O)(=O)c3cccs3)cc2C(=O)N([C@H](C)CO)C[C@@H]1C,-59
COc1ccc(COc2cc(-c3cccc(OC)c3)nc3ccc(NC(=O)c4cccnc4)cc23)cc1,53*
O=C(NCCN1CCOCC1)c1ccc(=O)oc1,52*
CCO[C@H]1OC(C(=O)Nc2ccccc2)=C[C@@H](c2csc3ccccc23)[C@@H]1CCCO,-54
CC(C)NC(=O)N(C)C[C@H]1OCc2cnnn2CCCC(=O)N([C@@H](C)CO)C[C@H]1C,-42
CCOC(=O)C1CN(S(=O)(=O)c2ccccc2)c2cc(S(=O)(=O)CC)ccc2O1 (stereo unspecified),-50
CCOc1ccc(NC(=O)CN2CCC(n3cnc4cc(F)ccc43)CC2)cc1,67*
C=CCc1ccc(OCCCCNC(C)CC)c(OC)c1 (stereo unspecified),-26
NC(Cc1ccccc1)c1csc(NC(=O)Nc2ccccc2Oc2ccccc2)n1 (stereo unspecified),71*

# Screening results as filed in PubChem BioAssay.
